Calls of active or inactive are those of the source. No cut-off for these calls is given here.
Tests used:
Human alphaherpesvirus 1 [1] = assay: Antiviral activity against HSV1 infected in African green monkey BSC-1 cells assessed as inhibition of virus multiplication at 12 ug/ml after 96 hrs by plaque reduction assay; format: functional; conditions: Human alphaherpesvirus 1, BSC-1, 96 h
Vaccinia virus [2] = assay: Antiviral activity against Vaccinia virus infected in African green monkey BSC-1 cells assessed as inhibition of virus multiplication at 12 ug/ml after 96 hrs by plaque reduction assay; format: functional; conditions: Orthopoxvirus vaccinia, BSC-1, 96 h
[3] = Cytotoxicity against Vaccinia virus infected African green monkey BSC1 cells at 100 ug/ml; format: cell-based; conditions: chlorocebus aethiops, bsc-1
Vaccinia virus [4] = assay: Antiviral activity against Vaccinia virus infected in mouse assessed as assessed as protection against viral infection; format: functional, organism-based; conditions: Orthopoxvirus vaccinia
Human alphaherpesvirus 1 [5] = assay: Antiviral activity against HSV1 infected in African green monkey BSC-1 cells assessed as inhibition of virus multiplication at 25 ug/ml after 96 hrs by plaque reduction assay; format: functional; conditions: Human alphaherpesvirus 1, BSC-1, 96 h
Vaccinia virus [6] = assay: Antiviral activity against Vaccinia virus infected in African green monkey BSC-1 cells assessed as inhibition of virus multiplication at 25 ug/ml after 96 hrs by plaque reduction assay; format: functional; conditions: Orthopoxvirus vaccinia, BSC-1, 96 h
[7] = system: Transmissible gastroenteritis virus; assay: Antiviral activity against Transmissible gastroenteritis virus infected in pig at 25 mg/animal administered 3 times per day; format: functional, organism-based
In short: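 Piglets weighing 4-5 lb dosed at 25 mg/pig three times daily and challenged with virus. Weight and survival monitored against untreated controls over 72 h.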

Vaccinia virus [8] = assay: Antiviral activity against Vaccinia virus infected in African green monkey BSC-1 cells assessed as inhibition of virus multiplication at 6 ug/ml after 96 hrs by plaque reduction assay; format: functional; conditions: Orthopoxvirus vaccinia, BSC-1, 96 h
Vaccinia virus [9] = assay: Antiviral activity against Vaccinia virus infected in African green monkey BSC-1 cells assessed as inhibition of virus multiplication at 50 ug/ml after 96 hrs by plaque reduction assay; format: functional; conditions: Orthopoxvirus vaccinia, BSC-1, 96 h
Sus scrofa = assay: Toxicity in Transmissible gastroenteritis virus infected pig at 25 mg/animal administered 3 times per day; format: organism-based; conditions: in vivo
In short: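 Piglets (4-5 lb), four per treated group with two untreated controls, were given 25 mg/pig three times a day and challenged with virus. Body weight was followed from 24 h after challenge through 48 h, and animals were watched for signs of illness and for deaths.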

Human alphaherpesvirus 1 [10] = assay: Antiviral activity against HSV1 infected in African green monkey BSC-1 cells assessed as inhibition of virus multiplication at 50 ug/ml after 96 hrs by plaque reduction assay; format: functional; conditions: Human alphaherpesvirus 1, BSC-1, 96 h
Human alphaherpesvirus 1 [11] = assay: Antiviral activity against HSV1 infected in mouse assessed as assessed as protection against viral infection; format: functional, organism-based
[12] = target: T1, Dopamine beta-hydroxylase (Bos taurus, UniProt P15101); assay: Inhibition of bovine adrenal medullae dopamine-beta-hydroxylase; set-up: species or system Adrenal medulla; conditions: read-out: I50 (converted)
T1 sequence (P15101 whole entry): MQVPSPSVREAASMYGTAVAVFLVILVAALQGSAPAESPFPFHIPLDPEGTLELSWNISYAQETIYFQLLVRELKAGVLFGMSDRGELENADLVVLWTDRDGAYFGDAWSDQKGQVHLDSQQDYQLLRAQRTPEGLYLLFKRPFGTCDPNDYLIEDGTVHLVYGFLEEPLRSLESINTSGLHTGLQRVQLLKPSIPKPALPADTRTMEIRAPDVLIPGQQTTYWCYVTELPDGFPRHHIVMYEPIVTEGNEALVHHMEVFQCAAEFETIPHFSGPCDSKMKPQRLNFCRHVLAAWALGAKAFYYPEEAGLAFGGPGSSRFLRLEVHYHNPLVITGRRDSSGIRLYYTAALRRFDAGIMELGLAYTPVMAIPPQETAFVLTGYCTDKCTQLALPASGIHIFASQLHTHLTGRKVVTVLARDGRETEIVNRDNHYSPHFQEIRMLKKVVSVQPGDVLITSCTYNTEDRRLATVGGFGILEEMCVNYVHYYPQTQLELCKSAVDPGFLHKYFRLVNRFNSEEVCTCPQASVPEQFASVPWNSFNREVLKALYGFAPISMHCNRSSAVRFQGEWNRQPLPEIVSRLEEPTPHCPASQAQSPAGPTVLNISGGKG

Human alphaherpesvirus 1 [13] = assay: Antiviral activity against HSV1 infected in African green monkey BSC-1 cells assessed as inhibition of virus multiplication at 6 ug/ml after 96 hrs by plaque reduction assay; format: functional; conditions: Human alphaherpesvirus 1, BSC-1, 96 h
Vaccinia virus [14] = assay: Antiviral activity against Vaccinia virus infected in African green monkey BSC-1 cells assessed as inhibition of virus multiplication at 3 ug/ml after 96 hrs by plaque reduction assay; format: functional; conditions: Orthopoxvirus vaccinia, BSC-1, 96 h
Vaccinia virus [15] = assay: Antiviral activity against Vaccinia virus infected in African green monkey BSC-1 cells assessed as inhibition of virus multiplication at 100 ug/ml after 96 hrs by plaque reduction assay; format: functional; conditions: Orthopoxvirus vaccinia, BSC-1, 96 h
[16] = Cytotoxicity against HSV1 infected African green monkey BSC1 cells at 50 ug/ml; format: cell-based; conditions: chlorocebus aethiops, bsc-1
[17] = Cytotoxicity against Vaccinia virus infected African green monkey BSC1 cells at 25 ug/ml; format: cell-based; conditions: chlorocebus aethiops, bsc-1
[18] = Cytotoxicity against Vaccinia virus infected African green monkey BSC1 cells at 50 ug/ml; format: cell-based; conditions: chlorocebus aethiops, bsc-1
[19] = Cytotoxicity against HSV1 infected African green monkey BSC1 cells at 25 ug/ml; format: cell-based; conditions: chlorocebus aethiops, bsc-1

Compound | inhibition at 12 µg/mL (Human alphaherpesvirus 1 [1]) | inhibition at 12 µg/mL (Vaccinia virus [2]) | Activity [3] | Activity (Vaccinia virus [4]) | inhibition at 25 µg/mL (Human alphaherpesvirus 1 [5]) | inhibition at 25 µg/mL (Vaccinia virus [6]) | Activity [7] | inhibition at 6 µg/mL (Vaccinia virus [8]) | inhibition at 50 µg/mL (Vaccinia virus [9]) | Activity (Sus scrofa) | inhibition at 50 µg/mL (Human alphaherpesvirus 1 [10]) | Activity (Human alphaherpesvirus 1 [11]) | IC50 [12] | inhibition at 6 µg/mL (Human alphaherpesvirus 1 [13]) | inhibition at 3 µg/mL (Vaccinia virus [14]) | inhibition at 100 µg/mL (Vaccinia virus [15]) | Activity [16] | Activity [17] | Activity [18] | Activity [19]
Nc1ncn(Cc2ccccc2Br)c2ncnc1-2 | 100% | 34% | Toxic | inactive | 100% | 100% | inactive | 0% | 100% | Toxic | 100% | inactive | 658 µM | 71% | 0% | – | – | – | – | –
Cc1ccc(Cn2cnc(N)c3ncnc2-3)cc1 | 0% | 0% | Toxic | – | 0% | 8% | – | – | 10% | – | 0% | – | 83.6 µM | 0% | – | – | – | – | – | –
CCCn1cnc(N)c2ncnc1-2 [3-PROPYLADENINE] | 0% | 0% | – | – | 0% | 0% | – | 0% | 0% | – | 0% | – | 1130 µM | 0% | – | 0% | – | – | – | –
CC(C)CCn1cnc(N)c2ncnc1-2 | 0% | 0% | – | – | 0% | 7% | – | 0% | 7% | – | 27% | – | 974 µM | 0% | – | 8% | – | – | – | –
CCn1cnc(N)c2ncnc1-2 [3-ETHYLADENINE] | 0% | 0% | – | – | 0% | 0% | – | 0% | 0% | – | 0% | – | > 1230 µM | 0% | – | 0% | – | – | – | –
Nc1ncn(Cc2ccc(Cl)cc2Cl)c2ncnc1-2 | 0% | 0% | Toxic | – | 20% | – | – | 0% | – | – | – | – | 680 µM | 0% | – | – | Toxic | Toxic | Toxic | –
Nc1ncn(Cc2ccccc2Cl)c2ncnc1-2 | 42% | 0% | Toxic | – | 100% | 0% | – | 0% | 100% | – | 100% | – | 770 µM | 0% | 0% | – | – | – | – | –
CCCCn1cnc(N)c2ncnc1-2 [3-BUTYLADENINE] | 0% | 0% | – | – | 0% | 0% | – | – | 0% | – | 0% | – | 105 µM | 0% | – | 1% | – | – | – | –
Nc1ncn(Cc2ccco2)c2ncnc1-2 | 0% | – | – | – | 0% | 0% | – | – | 0% | – | 0% | – | – | 0% | – | 0% | – | – | – | –
Nc1ncn(Cc2ccc(Cl)c(Cl)c2)c2ncnc1-2 | 0% | 100% | Toxic | – | 27% | – | – | 87% | – | – | – | – | 6.8 µM | 0% | 47% | – | Toxic | Toxic | Toxic | –
Nc1ncn(Cc2ccccc2)c2ncnc1-2 [3-BENZYLADENINE] | 0% | 0% | – | – | 0% | 0% | – | – | 3% | – | 0% | – | 8.88 µM | 0% | – | 3% | – | – | – | –
Nc1ncn(Cc2cccc(C(F)(F)F)c2)c2ncnc1-2 | – | – | – | – | – | – | – | – | – | – | – | – | 68.2 µM | – | – | – | – | – | – | –
Nc1ncn(CC2CCCCC2)c2ncnc1-2 | 0% | 0% | – | – | 0% | 0% | – | – | 7% | – | 0% | – | 8.65 µM | 0% | – | – | – | – | – | –
Nc1ncn(Cc2cccc(Cl)c2)c2ncnc1-2 | 0% | 0% | – | – | 0% | 16% | – | 0% | 37% | – | 45% | – | 7.7 µM | 0% | – | 100% | – | – | – | –
Cc1cccc(Cn2cnc(N)c3ncnc2-3)c1 | 0% | 0% | Toxic | – | 0% | 0% | – | – | 0% | – | 9% | – | 83.6 µM | 0% | – | – | – | – | – | –
Cc1ccccc1Cn1cnc(N)c2ncnc1-2 | 0% | 0% | Toxic | – | 0% | 0% | – | – | 0% | – | 30% | – | 836 µM | 0% | – | – | – | – | – | –
Nc1ncn(Cc2ccc(Cl)cc2)c2ncnc1-2 | 0% | 51% | Toxic | – | 0% | 70% | – | – | 100% | – | 15% | – | 77 µM | 0% | – | – | – | – | – | –
CCCCCn1cnc(N)c2ncnc1-2 | 0% | 33% | – | – | 0% | 35% | – | – | 72% | – | 3% | – | 2.44 µM | 0% | – | 96% | – | – | – | –
Cc1ccc(Cn2cnc(N)c3ncnc2-3)cc1C | 42% | 0% | Toxic | – | – | – | – | 0% | – | – | – | – | 79 µM | 0% | 0% | – | Toxic | Toxic | Toxic | Toxic
CCCCCCn1cnc(N)c2ncnc1-2 | 0% | 27% | Toxic | – | 0% | 77% | – | – | 100% | – | 16% | – | 4.56 µM | 0% | – | – | – | – | – | –
